Out of some 20,000 compounds screened, about 25 (0.1%) were called active. The sample holds actives, similar compounds and a random draw of the others, so the mix is not that of the screen.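 How the source made its calls: active means mean replicate protection from cytokine-induced ATP loss at least 50% and at least 75% of replicates each reaching 50%; inconclusive means meets only one of the two criteria, mean or replicate share; inactive means fails both the mean and replicate share criteria.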

This experiment in a line: preservation of ATP in cytokine-treated beta cells – cell-based, ATP luminescence, single point, primary screen (AID 488910). Particulars: INS-1E cytokine-induced death, 48 h, at 10 µM, stronger effect = higher value, normalised: neutral wells 0, positive control 100. The essentials:
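assay system = INS-1E rat insulinoma cells | amount = 8000 cells per well | medium = phenol-red-free RPMI with 5% fetal bovine serum | doses = one compound concentration, pin transfer | timing = 48 h cytokine plus compound treatment, 10 min reagent incubation | also added = IL-1β, TNF-α and IFN-γ cytokine mix | signal = CellTiter-Glo luminescence measuring cellular ATP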
On to `C[C@H]1CN([C@@H](C)CO)C(=O)Cc2cc(NC(=O)Cn3cnnn3)ccc2O[C@H]1CN(C)Cc1ccc(C(=O)O)cc1`, for which the protection from cytokine-induced ATP loss is 10.1% (inactive).

Take `C[C@H]1CN([C@@H](C)CO)C(=O)c2cc(NC(=O)C3CCCCC3)ccc2O[C@H]1CN(C)S(=O)(=O)c1cn(C)cn1`: the protection from cytokine-induced ATP loss was 2.64% (inactive).

On to `CNC[C@@H]1Oc2ccc(NS(=O)(=O)c3c(C)noc3C)cc2CC(=O)N([C@@H](C)CO)C[C@@H]1C`, for which the protection from cytokine-induced ATP loss was 0.843% (inactive).

With `CC(C)NC(=O)N(C)C[C@H]1Oc2c(NC(=O)C3CCCCC3)cccc2C(=O)N([C@@H](C)CO)C[C@H]1C`, the protection from cytokine-induced ATP loss was 10.6% (inactive).

With `C[C@@H]1CN([C@H](C)CO)C(=O)Cc2cc(NC(=O)Nc3ccc(C(F)(F)F)cc3)ccc2O[C@@H]1CN(C)S(=O)(=O)c1ccccc1`, the protection from cytokine-induced ATP loss was -5.63% (inactive).

For `CC(C)NC(=O)N(C)C[C@@H]1Oc2c(cccc2N(C)C)C(=O)N([C@@H](C)CO)C[C@H]1C`, the protection from cytokine-induced ATP loss was 10.2% (inactive).

With `COc1cc(Br)cc(/C=N/NC(=O)c2ccccn2)c1O`, the protection from cytokine-induced ATP loss was -83.9% (inactive).

Take `Cc1ccc(S(=O)(=O)N(C)C[C@@H]2OCCCC[C@@H](C)Oc3ccc(NS(=O)(=O)c4ccccc4)cc3C(=O)N([C@H](C)CO)C[C@@H]2C)cc1`: the protection from cytokine-induced ATP loss was -4.67% (inactive).

As to `C[C@H]1CN([C@@H](C)CO)C(=O)c2cccc(NC(=O)Nc3ccccc3)c2O[C@H]1CN(C)S(=O)(=O)c1ccc(Cl)cc1`, the protection from cytokine-induced ATP loss is -12.7% (inactive).

On to `C[C@@H]1CN([C@@H](C)CO)C(=O)c2cccc(NS(=O)(=O)c3ccc(Cl)cc3)c2O[C@@H]1CN(C)C(=O)Nc1ccccc1`, for which the protection from cytokine-induced ATP loss was 0.662% (inactive).

As to `C[C@H]1CN([C@@H](C)CO)C(=O)c2cccc(NC(=O)Nc3ccc(F)cc3)c2O[C@H]1CN(C)S(=O)(=O)c1cn(C)cn1`, the protection from cytokine-induced ATP loss was 5.6% (inactive).

Consider `C[C@@H]1CN([C@H](C)CO)C(=O)Cc2cc(NC(=O)CCCCCC(=O)Nc3ccccc3N)ccc2O[C@H]1CN(C)S(=O)(=O)c1ccc(F)cc1`, for which the protection from cytokine-induced ATP loss is 9.28% (inactive).

Take `C[C@H](CO)N1C[C@H](C)[C@H](CN(C)Cc2ccncc2)Oc2ccc(NS(=O)(=O)c3cn(C)cn3)cc2C1=O`: the protection from cytokine-induced ATP loss was -2.95% (inactive).

As to `C[C@H]1CN([C@@H](C)CO)C(=O)c2cc(NS(=O)(=O)c3ccc(Cl)cc3)ccc2O[C@H]1CN(C)Cc1ccc(Oc2ccccc2)cc1`, the protection from cytokine-induced ATP loss was -11.4% (inactive).

Regarding `Cc1ccc(S(=O)(=O)N(C)C[C@H]2Oc3ccc(NC(=O)CCCCCC(=O)Nc4ccccc4N)cc3C(=O)N([C@H](C)CO)C[C@H]2C)cc1`, the protection from cytokine-induced ATP loss was -6.48% (inactive).

Take `C[C@@H]1CN([C@@H](C)CO)C(=O)c2cccc(NS(=O)(=O)c3cccs3)c2O[C@@H]1CN(C)CC1CC1`: the protection from cytokine-induced ATP loss was -3.04% (inactive).

`COc1ccc(CN(C)C[C@@H]2Oc3ccc(NS(=O)(=O)c4cn(C)cn4)cc3C(=O)N([C@@H](C)CO)C[C@@H]2C)cc1`: the protection from cytokine-induced ATP loss is 7.8% (inactive).

In the case of `C[C@@H]1CN([C@@H](C)CO)C(=O)c2cccc(NC(=O)C3CC3)c2O[C@@H]1CN(C)C`, the protection from cytokine-induced ATP loss was 3.84% (inactive).

Consider `C[C@H](CO)N1C[C@H](C)[C@@H](CN(C)Cc2ccc(C(=O)Nc3ccccc3N)cc2)Oc2c(NC(=O)C3CC3)cccc2C1=O`, for which the protection from cytokine-induced ATP loss is -6.93% (inactive).

For `C[C@@H]1CN([C@@H](C)CO)C(=O)c2cccc(NC(=O)Nc3cccc4ccccc34)c2O[C@@H]1CN(C)CC1CC1`, the protection from cytokine-induced ATP loss was 2.15% (inactive).

As for `C[C@@H]1CN([C@H](C)CO)C(=O)Cc2cc(NC(=O)Cn3cnnn3)ccc2O[C@H]1CN(C)Cc1ccc(C(F)(F)F)cc1`, the protection from cytokine-induced ATP loss is 1.99% (inactive).

Regarding `C[C@H](CO)N1C[C@H](C)[C@H](CN(C)CC2CC2)Oc2ccc(NC(=O)CCN3CCOCC3)cc2C1=O`, the protection from cytokine-induced ATP loss is -6.34% (inactive).

As for `Cc1noc(C)c1NC(=O)N(C)C[C@@H]1Oc2ccc(NS(C)(=O)=O)cc2C(=O)N([C@@H](C)CO)C[C@@H]1C`, the protection from cytokine-induced ATP loss was 1.81% (inactive).

In the case of `COc1ccc(NC(=O)N(C)C[C@@H]2Oc3c(NS(=O)(=O)c4cn(C)cn4)cccc3C(=O)N([C@H](C)CO)C[C@@H]2C)cc1`, the protection from cytokine-induced ATP loss was -3.57% (inactive).

With `COc1ccc(NC(=O)N(C)C[C@@H]2Oc3c(NS(=O)(=O)c4ccc(OC)cc4)cccc3C(=O)N([C@H](C)CO)C[C@@H]2C)cc1`, the protection from cytokine-induced ATP loss is 8.49% (inactive).

Regarding `CNC[C@H]1Oc2ccc(NS(=O)(=O)c3cn(C)cn3)cc2C(=O)N([C@@H](C)CO)C[C@@H]1C`, the protection from cytokine-induced ATP loss was -1.06% (inactive).

As to `C[C@H]1CN([C@@H](C)CO)C(=O)c2cccc(NC(=O)C3CCCCC3)c2O[C@H]1CN(C)C(=O)NC1CCCCC1`, the protection from cytokine-induced ATP loss is 6.52% (inactive).

In the case of `C[C@@H]1CN([C@@H](C)CO)C(=O)c2cccc(NC(=O)Nc3ccccc3)c2O[C@H]1CN(C)Cc1ccccc1`, the protection from cytokine-induced ATP loss is -11.7% (inactive).

For `C[C@@H]1CN([C@@H](C)CO)C(=O)c2cc(NS(=O)(=O)c3cccs3)ccc2O[C@@H]1CN(C)S(=O)(=O)c1ccc(F)cc1`, the protection from cytokine-induced ATP loss is -0.641% (inactive).

Turning to `C[C@@H]1CN([C@H](C)CO)C(=O)c2cccc(NS(=O)(=O)c3ccccc3)c2O[C@@H]1CN(C)Cc1ccc(C(=O)O)cc1`, the protection from cytokine-induced ATP loss is 2.31% (inactive).

Consider `C[C@H](CO)N1C[C@H](C)[C@H](CN(C)Cc2ccc3c(c2)OCO3)Oc2c(NC(=O)NC3CCCCC3)cccc2C1=O`, for which the protection from cytokine-induced ATP loss is -16.1% (inactive).

For the compound `C[C@@H]1CN([C@@H](C)CO)C(=O)c2cc(NS(C)(=O)=O)ccc2O[C@@H]1CN(C)C(=O)Nc1ccccc1`, the protection from cytokine-induced ATP loss is -5.38% (inactive).

In the case of `C[C@@H]1CN([C@H](C)CO)C(=O)Cc2cc(NS(=O)(=O)c3cccs3)ccc2O[C@@H]1CN(C)Cc1ccc(C(=O)O)cc1`, the protection from cytokine-induced ATP loss is 5.4% (inactive).

Consider `C[C@@H]1CN([C@H](C)CO)C(=O)Cc2cc(NC(=O)Cn3cnnn3)ccc2O[C@H]1CN(C)Cc1ccc(Cl)c(Cl)c1`, for which the protection from cytokine-induced ATP loss was 4.05% (inactive).

In the case of `O=C(N/N=C/c1ccc(Oc2ccccc2)cc1)c1ccccn1`, the protection from cytokine-induced ATP loss is 4.62% (inactive).

Turning to `COc1ccc(NC(=O)N(C)C[C@H]2Oc3c(NC(=O)Nc4cccc5ccccc45)cccc3C(=O)N([C@H](C)CO)C[C@@H]2C)cc1`, the protection from cytokine-induced ATP loss is -0.252% (inactive).

In the case of `C[C@@H]1CN([C@@H](C)CO)C(=O)c2cc(NS(=O)(=O)c3ccc(F)cc3)ccc2O[C@@H]1CN(C)C(=O)NC1CCCCC1`, the protection from cytokine-induced ATP loss was -2.78% (inactive).

As to `C[C@H]1CN([C@@H](C)CO)C(=O)c2cccc(NC(=O)NC3CCCCC3)c2O[C@H]1CN(C)CC1CCCCC1`, the protection from cytokine-induced ATP loss is -14.4% (inactive).

With `Cc1ccc(S(=O)(=O)Nc2ccc3c(c2)CC(=O)N([C@H](C)CO)C[C@@H](C)[C@H](CN(C)Cc2ccc(C(F)(F)F)cc2)O3)cc1`, the protection from cytokine-induced ATP loss was 4.83% (inactive).

Take `O=C(O)CCCCCC(=O)N/N=C/c1ccco1`: the protection from cytokine-induced ATP loss is 17.1% (inactive).

On to `C[C@@H]1CCCCO[C@H](CN(C)C(=O)c2ccccc2)[C@@H](C)CN([C@H](C)CO)C(=O)c2cc(NC(=O)Nc3cccc4ccccc34)ccc2O1`, for which the protection from cytokine-induced ATP loss was -1.39% (inactive).

As for `C[C@@H]1CN([C@@H](C)CO)C(=O)c2cc(NC(=O)CCN3CCOCC3)ccc2O[C@@H]1CN(C)S(=O)(=O)c1ccccc1`, the protection from cytokine-induced ATP loss is 8.45% (inactive).

Turning to `C[C@@H]1CN([C@@H](C)CO)C(=O)Cc2cc(NC(=O)Cn3cnnn3)ccc2O[C@@H]1CN(C)S(=O)(=O)c1cn(C)cn1`, the protection from cytokine-induced ATP loss was 10.1% (inactive).

With `CC(C)NC(=O)Nc1cccc2c1O[C@@H](CN(C)Cc1ccc(C(=O)O)cc1)[C@@H](C)CN([C@H](C)CO)C2=O`, the protection from cytokine-induced ATP loss is 5.94% (inactive).

For the compound `C[C@@H]1CN([C@H](C)CO)C(=O)c2cccc(NC(=O)c3cnccn3)c2O[C@@H]1CN(C)Cc1ccncc1`, the protection from cytokine-induced ATP loss is 3.26% (inactive).

For the compound `C[C@H](CO)N1C[C@H](C)[C@@H](CN(C)Cc2ccc(Cl)c(Cl)c2)Oc2ccc(NS(=O)(=O)c3ccccc3)cc2C1=O`, the protection from cytokine-induced ATP loss was -24.5% (inactive).

Turning to `Cc1ccc(S(=O)(=O)Nc2ccc3c(c2)C(=O)N([C@H](C)CO)C[C@H](C)[C@@H](CN(C)C(=O)NC(C)C)OCCCC[C@@H](C)O3)cc1`, the protection from cytokine-induced ATP loss was 12.2% (inactive).

For the compound `COc1ccc(S(=O)(=O)Nc2ccc3c(c2)CC(=O)N([C@@H](C)CO)C[C@@H](C)[C@@H](CN(C)C(=O)Nc2c(C)noc2C)O3)cc1`, the protection from cytokine-induced ATP loss is 9.17% (inactive).

`C[C@@H]1CN([C@H](C)CO)C(=O)Cc2cc(NC(=O)Nc3cccc4ccccc34)ccc2O[C@@H]1CN(C)Cc1ccc(C(F)(F)F)cc1`: the protection from cytokine-induced ATP loss is -18.8% (inactive).

Turning to `C[C@H]1CN([C@@H](C)CO)C(=O)Cc2cc(NS(=O)(=O)c3cccs3)ccc2O[C@@H]1CN(C)S(=O)(=O)c1cn(C)cn1`, the protection from cytokine-induced ATP loss was 6.75% (inactive).

`C[C@@H]1CN([C@@H](C)CO)C(=O)c2cc(NC(=O)Cn3cnnn3)ccc2O[C@H]1CN(C)Cc1ccc(C(F)(F)F)cc1`: the protection from cytokine-induced ATP loss is -4.67% (inactive).

Regarding `Cc1ccc(S(=O)(=O)Nc2ccc3c(c2)C(=O)N([C@@H](C)CO)C[C@@H](C)[C@H](CN(C)CC2CC2)O3)cc1`, the protection from cytokine-induced ATP loss was -3.86% (inactive).

In the case of `CC(C)NC(=O)Nc1ccc2c(c1)CC(=O)N([C@H](C)CO)C[C@@H](C)[C@H](CN(C)S(=O)(=O)c1ccccc1)O2`, the protection from cytokine-induced ATP loss was 9.86% (inactive).

In the case of `Cc1ccc(S(=O)(=O)Nc2ccc3c(c2)CC(=O)N([C@@H](C)CO)C[C@H](C)[C@H](CN(C)Cc2ccccc2)O3)cc1`, the protection from cytokine-induced ATP loss is 12.2% (inactive).

As for `O=C(NO)c1ccc(C(=O)N/N=C/c2cc(Br)cc(Br)c2O)cc1`, the protection from cytokine-induced ATP loss was 29.8% (inactive).

As for `Cc1ccc(S(=O)(=O)N(C)C[C@H]2Oc3ccc(NS(=O)(=O)c4ccccc4)cc3CC(=O)N([C@@H](C)CO)C[C@H]2C)cc1`, the protection from cytokine-induced ATP loss is -6.07% (inactive).

Values taken from PubChem BioAssay AID488910 (Broad Institute, 2010).
